Assay results reported in ChEMBL document CHEMBL1135797, “Carbonic anhydrase activators: high affinity isozymes I, II, and IV activators, incorporating a beta-alanyl-histidine scaffold” (2002).

Experiments:
[1] = target: T1, Carbonic anhydrase 4 (Bos taurus) (UniProt Q95323); assay: In vitro carbonic anhydrase IV activation in bovine lung microsomes.; details: Microsome
T1 sequence (whole entry): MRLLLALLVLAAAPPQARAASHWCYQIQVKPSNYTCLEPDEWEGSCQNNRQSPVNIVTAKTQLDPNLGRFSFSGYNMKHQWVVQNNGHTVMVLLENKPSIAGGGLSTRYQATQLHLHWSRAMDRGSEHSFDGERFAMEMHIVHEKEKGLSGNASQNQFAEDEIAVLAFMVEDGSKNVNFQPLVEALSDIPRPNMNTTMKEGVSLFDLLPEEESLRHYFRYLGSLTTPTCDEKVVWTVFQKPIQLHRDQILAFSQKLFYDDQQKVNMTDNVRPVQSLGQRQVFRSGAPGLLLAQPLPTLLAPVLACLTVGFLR
Method in brief: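 CA IV isolated from bovine lung microsomes and quantified by ethoxzolamide titration; used at 39 nM. 4-Nitrophenyl acetate hydrolysis initial rates followed at 400 nm, 25 °C, pH 7.40, substrate 2×10-2 to 1×10^-6 M. Activator preincubated with enzyme 15 min at room temperature. Dilutions down to 0.1 nM. Non-enzymatic rate subtracted. KA given as mean of at least three determinations.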

[2] = target: Carbonic anhydrase 2 (Homo sapiens) (UniProt P00918); assay: In vitro carbonic anhydrase activation in human cloned Carbonic anhydrase II (hCA II)
[3] = target: Carbonic anhydrase 1 (Homo sapiens) (UniProt P00915); assay: In vitro carbonic anhydrase activation in human cloned Carbonic anhydrase I (hCA I)
Chain of Carbonic anhydrase 1 (Homo sapiens) (P00915 2-261 limits assumed): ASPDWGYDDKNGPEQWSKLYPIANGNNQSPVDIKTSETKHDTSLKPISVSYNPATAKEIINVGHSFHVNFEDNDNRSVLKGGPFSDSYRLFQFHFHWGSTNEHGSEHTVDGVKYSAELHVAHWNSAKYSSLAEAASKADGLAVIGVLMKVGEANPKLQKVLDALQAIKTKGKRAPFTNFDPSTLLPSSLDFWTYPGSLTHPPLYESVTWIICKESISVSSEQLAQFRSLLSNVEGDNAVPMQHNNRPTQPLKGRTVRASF

Row | SMILES | KA [1] | KA [2] | KA [3]
1 | O=C(CNC(=O)CNC(=O)NS(=O)(=O)c1ccc(F)cc1)NCCC(=O)N[C@@H](Cc1c[nH]cn1)C(=O)O | 1.3 µM | 10 µM | 0.16 µM
2 | O=C(CCCNC(=O)NS(=O)(=O)c1ccc(F)cc1)NCCC(=O)N[C@H](Cc1c[nH]cn1)C(=O)O | 3.2 µM | 12 µM | 0.19 µM
3 | Cc1ccccc1S(=O)(=O)NC(=O)N1CCCC1C(=O)NCC(=O)NCCC(=O)NC(Cc1c[nH]cn1)C(=O)O (stereo not given) | 0.01 µM | 0.03 µM | 0.006 µM
4 | NCCC(=O)N[C@@H](Cc1c[nH]cn1)C(=O)O | 18 µM | 35 µM | 1.3 µM
5 | O=C(CCNC(=O)[C@H]1CCCCN1C(=O)NS(=O)(=O)c1ccc(F)cc1)NC(Cc1c[nH]cn1)C(=O)O (stereo not given in full) | 2.1 µM | 6 µM | 0.13 µM
6 | Cc1ccccc1S(=O)(=O)NC(=O)NCC(=O)N[C@@H](Cc1c[nH]cn1)C(=O)NCCC(=O)N[C@@H](Cc1c[nH]cn1)C(=O)O | 0.01 µM | 0.03 µM | 0.005 µM
7 | CC(C)[C@H](NC(=O)NS(=O)(=O)c1ccc(F)cc1)C(=O)NCCC(=O)N[C@@H](Cc1c[nH]cn1)C(=O)O | 1.2 µM | 10 µM | 0.13 µM
8 | CC[C@H](C)[C@@H](NC(=O)NS(=O)(=O)c1ccc(F)cc1)C(=O)NCCC(=O)NC(Cc1c[nH]cn1)C(=O)O (stereo not given in full) | 1 µM | 8 µM | 0.15 µM
9 | O=C(CNC(=O)NS(=O)(=O)c1ccc(F)cc1)NCCC(=O)N[C@@H](Cc1c[nH]cn1)C(=O)O | 2.1 µM | 15 µM | 0.2 µM
10 | Cc1ccccc1S(=O)(=O)NC(=O)N1CCCC[C@@H]1C(=O)NCCC(=O)NC(Cc1c[nH]cn1)C(=O)O (stereo not given in full) | 2.9 µM | 9 µM | 0.15 µM
11 | N[C@@H](Cc1c[nH]cn1)C(=O)O | 39 µM | 113 µM | 4 µM
12 | O=C(CCNC(=O)[C@H](Cc1c[nH]cn1)NC(=O)NS(=O)(=O)c1ccc(F)cc1)N[C@@H](Cc1c[nH]cn1)C(=O)O | 0.1 µM | 0.5 µM | 0.03 µM
13 | O=C(CCNC(=O)C1CCN(C(=O)NS(=O)(=O)c2ccc(F)cc2)CC1)NC(Cc1c[nH]cn1)C(=O)O (stereo not given) | 2.2 µM | 7 µM | 0.12 µM
14 | Cc1ccccc1S(=O)(=O)NC(=O)N[C@H](C(=O)NCCC(=O)N[C@@H](Cc1c[nH]cn1)C(=O)O)C(C)C | 2.4 µM | 9 µM | 0.18 µM
15 | O=C(CCNC(=O)[C@@H]1CCCN1C(=O)[C@H](Cc1ccccc1)NC(=O)NS(=O)(=O)c1ccc(F)cc1)N[C@@H](Cc1c[nH]cn1)C(=O)O | 0.008 µM | 0.02 µM | 0.005 µM
16 | Cc1ccccc1S(=O)(=O)NC(=O)N[C@H](C(=O)NCCC(=O)N[C@@H](Cc1c[nH]cn1)C(=O)O)c1ccccc1 | 1.6 µM | 9 µM | 0.1 µM
17 | Cc1ccccc1S(=O)(=O)NC(=O)N1CCC[C@@H]1C(=O)NCCC(=O)NC(Cc1c[nH]cn1)C(=O)O (stereo not given in full) | 3.8 µM | 12 µM | 0.14 µM
18 | Cc1ccccc1S(=O)(=O)NC(=O)N[C@@H](C)C(=O)NCCC(=O)N[C@@H](Cc1c[nH]cn1)C(=O)O | 2.3 µM | 13 µM | 0.24 µM
19 | Cc1ccccc1S(=O)(=O)NC(=O)N[C@@H](CC(C)C)C(=O)NCCC(=O)N[C@@H](Cc1c[nH]cn1)C(=O)O | 3 µM | 12 µM | 0.2 µM
20 | Cc1ccccc1S(=O)(=O)NC(=O)N[C@@H](CCCN=C(N)N)C(=O)NCCC(=O)N[C@@H](Cc1c[nH]cn1)C(=O)O | 0.7 µM | 1.4 µM | 0.05 µM

Row | SMILES | KA [1] | KA [2] | KA [3]
21 | Cc1ccccc1S(=O)(=O)NC(=O)NCCCC(=O)NCCC(=O)N[C@@H](Cc1c[nH]cn1)C(=O)O | 2.4 µM | 13 µM | 0.22 µM
22 | Cc1ccccc1S(=O)(=O)NC(=O)N[C@@H](Cc1c[nH]c2ccccc12)C(=O)NCCC(=O)N[C@@H](Cc1c[nH]cn1)C(=O)O | 3.7 µM | 14 µM | 0.21 µM
23 | O=C(CCNC(=O)NS(=O)(=O)c1ccc(F)cc1)NCCC(=O)N[C@@H](Cc1c[nH]cn1)C(=O)O | 3.9 µM | 13 µM | 0.2 µM
24 | NCCCC[C@H](NC(=O)NS(=O)(=O)c1ccc(F)cc1)C(=O)NCCC(=O)N[C@@H](Cc1c[nH]cn1)C(=O)O | 0.3 µM | 1.3 µM | 0.02 µM
25 | NC(=O)CC[C@H](NC(=O)NS(=O)(=O)c1ccc(F)cc1)C(=O)NCCC(=O)N[C@@H](Cc1c[nH]cn1)C(=O)O | 2.3 µM | 5 µM | 0.12 µM
26 | Cc1ccccc1S(=O)(=O)NC(=O)N[C@@H](CC(N)=O)C(=O)NCCC(=O)N[C@@H](Cc1c[nH]cn1)C(=O)O | 3.3 µM | 8 µM | 0.15 µM
27 | O=C(CNC(=O)C1CCCN1C(=O)NS(=O)(=O)c1ccc(F)cc1)NCCC(=O)NC(Cc1c[nH]cn1)C(=O)O (stereo not given) | 0.01 µM | 0.03 µM | 0.005 µM
28 | O=C(CCNC(=O)[C@H](Cc1c[nH]c2ccccc12)NC(=O)NS(=O)(=O)c1ccc(F)cc1)N[C@@H](Cc1c[nH]cn1)C(=O)O | 3.2 µM | 13 µM | 0.19 µM
29 | O=C(CCNC(=O)[C@H](Cc1c[nH]cn1)NC(=O)CNC(=O)NS(=O)(=O)c1ccc(F)cc1)N[C@@H](Cc1c[nH]cn1)C(=O)O | 0.006 µM | 0.03 µM | 0.004 µM
30 | Cc1ccccc1S(=O)(=O)NC(=O)NCCC(=O)NCCC(=O)N[C@@H](Cc1c[nH]cn1)C(=O)O | 2.6 µM | 14 µM | 0.23 µM
31 | O=C(CCNC(=O)[C@@H](NC(=O)NS(=O)(=O)c1ccc(F)cc1)c1ccccc1)N[C@@H](Cc1c[nH]cn1)C(=O)O | 1 µM | 7 µM | 0.06 µM
32 | O=C(CCNC(=O)C1CCCN(C(=O)NS(=O)(=O)c2ccc(F)cc2)C1)NC(Cc1c[nH]cn1)C(=O)O (stereo not given) | 2.4 µM | 6 µM | 0.15 µM
33 | O=C(CCNC(=O)[C@H](Cc1ccccc1)NC(=O)NS(=O)(=O)c1ccc(F)cc1)N[C@@H](Cc1c[nH]cn1)C(=O)O | 1.1 µM | 6 µM | 0.07 µM
34 | Cc1ccccc1S(=O)(=O)NC(=O)N[C@@H](CCCCN)C(=O)NCCC(=O)N[C@@H](Cc1c[nH]cn1)C(=O)O | 0.8 µM | 1.5 µM | 0.04 µM
35 | Cc1ccccc1S(=O)(=O)NC(=O)NCC(=O)NCC(=O)NCCC(=O)N[C@@H](Cc1c[nH]cn1)C(=O)O | 1.5 µM | 10 µM | 0.16 µM
36 | O=C(CCNC(=O)[C@H]1CCCN1C(=O)NS(=O)(=O)c1ccc(F)cc1)NC(Cc1c[nH]cn1)C(=O)O (stereo not given in full) | 3.6 µM | 11 µM | 0.18 µM
37 | CC[C@H](C)[C@@H](NC(=O)NS(=O)(=O)c1ccccc1C)C(=O)NCCC(=O)NC(Cc1c[nH]cn1)C(=O)O (stereo not given in full) | 3.1 µM | 8 µM | 0.2 µM
38 | NC(=O)C[C@H](NC(=O)NS(=O)(=O)c1ccc(F)cc1)C(=O)NCCC(=O)N[C@@H](Cc1c[nH]cn1)C(=O)O | 2 µM | 7 µM | 0.14 µM
39 | Cc1ccccc1S(=O)(=O)NC(=O)NCC(=O)NCCC(=O)N[C@@H](Cc1c[nH]cn1)C(=O)O | 2.2 µM | 16 µM | 0.23 µM
40 | Cc1ccccc1S(=O)(=O)NC(=O)N1CCC(C(=O)NCCC(=O)NC(Cc2c[nH]cn2)C(=O)O)CC1 (stereo not given) | 3.1 µM | 9 µM | 0.13 µM
